Assays:
[1] = biological target: T1, Mitogen-activated protein kinase kinase kinase 5 (Homo sapiens, UniProt Q99683); test: Inhibition of recombinant full length human GST-tagged ASK1 expressed in baculovirus expression system using STK3 peptide substrate preincubated for 15 mins followed by substrate addition measured after 90 mins in presence of 1 mM ATP by HTRF assay
T1 sequence (Q99683 whole entry): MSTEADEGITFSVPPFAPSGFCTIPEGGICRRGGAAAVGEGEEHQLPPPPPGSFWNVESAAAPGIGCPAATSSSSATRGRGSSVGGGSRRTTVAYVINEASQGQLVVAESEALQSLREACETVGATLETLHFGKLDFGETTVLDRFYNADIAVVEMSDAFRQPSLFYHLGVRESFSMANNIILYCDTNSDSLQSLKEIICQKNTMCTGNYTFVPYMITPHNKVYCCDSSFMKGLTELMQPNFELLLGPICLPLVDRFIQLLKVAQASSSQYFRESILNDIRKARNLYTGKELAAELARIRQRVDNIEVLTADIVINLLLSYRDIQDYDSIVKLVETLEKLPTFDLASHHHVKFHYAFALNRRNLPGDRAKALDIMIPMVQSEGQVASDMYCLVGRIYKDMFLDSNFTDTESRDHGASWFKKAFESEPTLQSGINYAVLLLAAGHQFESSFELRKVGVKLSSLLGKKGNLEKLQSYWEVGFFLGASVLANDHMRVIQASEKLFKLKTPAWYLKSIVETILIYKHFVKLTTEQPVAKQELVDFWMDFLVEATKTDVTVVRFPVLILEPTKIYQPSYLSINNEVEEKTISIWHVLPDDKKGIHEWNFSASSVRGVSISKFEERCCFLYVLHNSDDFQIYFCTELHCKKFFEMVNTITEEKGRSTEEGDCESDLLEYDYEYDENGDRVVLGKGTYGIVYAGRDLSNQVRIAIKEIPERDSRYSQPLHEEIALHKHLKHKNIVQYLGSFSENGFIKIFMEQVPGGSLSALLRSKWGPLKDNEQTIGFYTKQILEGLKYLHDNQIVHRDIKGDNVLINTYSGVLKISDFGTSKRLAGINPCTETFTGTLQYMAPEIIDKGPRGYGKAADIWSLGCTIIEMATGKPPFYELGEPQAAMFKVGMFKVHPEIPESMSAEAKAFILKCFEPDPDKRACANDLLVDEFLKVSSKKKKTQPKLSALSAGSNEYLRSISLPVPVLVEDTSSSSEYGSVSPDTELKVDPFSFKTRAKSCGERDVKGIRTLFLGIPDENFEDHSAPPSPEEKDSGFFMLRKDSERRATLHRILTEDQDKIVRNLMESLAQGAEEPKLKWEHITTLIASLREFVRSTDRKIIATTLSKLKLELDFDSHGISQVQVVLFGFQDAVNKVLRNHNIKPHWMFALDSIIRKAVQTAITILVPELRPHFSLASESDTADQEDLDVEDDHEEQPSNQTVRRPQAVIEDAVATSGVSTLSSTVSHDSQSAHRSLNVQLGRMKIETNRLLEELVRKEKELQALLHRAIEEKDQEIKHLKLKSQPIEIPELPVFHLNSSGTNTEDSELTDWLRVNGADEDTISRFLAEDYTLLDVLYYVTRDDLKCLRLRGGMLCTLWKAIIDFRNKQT
Procedure, shortened: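 Full-length recombinant human ASK1 (3 nM final) in kinase buffer with 5 mM MgCl2 and 1 mM DTT, preincubated with compound 15 min at 25 °C. Reaction started with ATP (1 mM) and STK3 peptide (1 µM final), run 90 min at room temperature, 2% DMSO. Stopped with EDTA detection mix, HTRF read after 2 h. Kiapp fitted by Morrison or competitive equation, converted to IC50 by Cheng-Prusoff using ATP Km 48 µM. Mean of at least two determinations.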

[2] = Lipophilicity, log D at pH 7.4 by shake flask method; conditions: buffer
[3] = Permeability of the compound in RRCK cells; assay type: ADME, cell-based, Canis lupus familiaris, MDCKII-LE; conditions: dog, MDCK; read-out: permeability
[4] = biological target: T1, Mitogen-activated protein kinase kinase kinase 5; test: Inhibition of recombinant full length human ASK1 expressed in HEK293/AP1-Luc cells assessed as reduction in p38 phosphorylation after 18 hrs by HTRF assay; assay type: cell-based
Procedure, shortened: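 HEK293/AP-1luc cells stably overexpressing wild-type human full-length ASK1 (constitutively active, no stimulus), seeded at 25K cells/well, held 8 h at 37 °C, then switched to Optimem with Geneticin. Compound dilution series added (final DMSO 0.5%) for 18 h at 37 °C, 5% CO2. Cells lysed 1 h at room temperature; phospho-p38 read by HTRF after overnight (18 h) detection. Mean of at least two determinations.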

| SMILES | IC50 [1] [nM] | logD [2] | Papp [3] [×10⁻⁶ cm/s] | IC50 [4] [nM] |
| --- | --- | --- | --- | --- |
| CCS(=O)(=O)Nc1cccc(C(=O)Nc2cccc(-c3nncn3C(C)C)n2)c1 | 73 | 1.7 |  |  |
| CC(C)n1cnnc1-c1cccc(NC(=O)c2cccc(-c3ncc[nH]3)c2)n1 | 170 | 2.4 |  |  |
| CNC(=O)c1ccc(OC)c(C(=O)Nc2cccc(-c3nncn3C(C)C)n2)c1 | 2.4 | 1.8 | 9.8 | 272 |
| CC(C)n1cnnc1-c1cccc(NC(=O)c2cccc(C(N)=O)c2)n1 | 580 |  |  |  |
| CCS(=O)(=O)Nc1ccc(OC)c(C(=O)Nc2cccc(-c3nncn3C(C)C)n2)c1 | 0.32 | 2.2 | 5.6 | 41 |
